In brackets after ≈: the same amount, converted by molar mass.
Tests used:
[1] = test system: Escherichia coli; assay: In vivo activity in murine against Escherichia coli 257 infection after sc administration.; type: functional; conditions: Escherichia coli, sc; read-out: ED50
How it was run: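 Mouse protection test in CD1 Swiss albino mice (18–20 g). Mice were infected intraperitoneally with 0.5 mL of a diluted bacterial suspension, then treated within 5 min with one 1.0 mL subcutaneous dose at the dorsal base of the neck. Doses ranged from 0.05 to 250 mg/kg, with six mice per group. ED50 was calculated by the Reed–Muench method.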

[2] = target: T1, Penicillin-binding protein 1A (Escherichia coli K-12) (UniProt P02918); assay: Concentration required for 90% inhibition against 90 kDa penicillin-binding protein 1a binding using [14C]-Pen G as the radioligand.
T1 sequence (whole entry): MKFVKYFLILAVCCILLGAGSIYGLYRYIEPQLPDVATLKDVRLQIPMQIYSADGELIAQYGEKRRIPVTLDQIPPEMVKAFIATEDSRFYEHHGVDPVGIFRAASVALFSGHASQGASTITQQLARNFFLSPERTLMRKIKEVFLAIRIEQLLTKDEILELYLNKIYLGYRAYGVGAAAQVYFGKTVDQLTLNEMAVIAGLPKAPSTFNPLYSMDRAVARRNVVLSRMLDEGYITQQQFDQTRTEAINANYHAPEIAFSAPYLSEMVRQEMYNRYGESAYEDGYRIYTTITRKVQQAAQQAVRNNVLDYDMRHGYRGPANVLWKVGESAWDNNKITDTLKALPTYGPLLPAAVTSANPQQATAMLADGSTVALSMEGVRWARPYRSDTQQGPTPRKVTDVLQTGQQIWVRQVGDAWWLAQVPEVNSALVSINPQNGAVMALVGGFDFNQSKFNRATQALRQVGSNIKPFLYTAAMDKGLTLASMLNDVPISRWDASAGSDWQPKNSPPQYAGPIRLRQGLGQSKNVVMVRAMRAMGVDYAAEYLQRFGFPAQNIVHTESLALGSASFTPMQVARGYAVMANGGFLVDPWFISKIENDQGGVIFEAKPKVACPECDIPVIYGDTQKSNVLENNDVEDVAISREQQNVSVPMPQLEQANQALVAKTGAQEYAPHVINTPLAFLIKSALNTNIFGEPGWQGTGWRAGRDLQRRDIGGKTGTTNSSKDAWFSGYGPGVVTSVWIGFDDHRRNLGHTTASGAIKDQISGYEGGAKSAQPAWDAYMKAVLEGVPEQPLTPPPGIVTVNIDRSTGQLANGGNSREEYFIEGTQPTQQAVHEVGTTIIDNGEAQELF
How it was run: (§1)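 Solubilized membranes from sonicated E. coli DC-0 were used. PBP binding was measured as inhibition of [14C]penicillin G binding to each PBP.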

[3] = test system: Staphylococcus aureus; assay: In vitro antibacterial activity against Staphylococcus aureus Smith(MS); type: functional
How it was run: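 Staphylococci were tested by the standard agar dilution procedure using serial 2-fold dilutions of agent. The value is reported as the MIC.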

[4] = target: T2, Peptidoglycan D,D-transpeptidase MrdA (Escherichia coli K-12) (UniProt P0AD65); assay: Concentration required for 90% inhibition against 66 kDa penicillin-binding protein 2 binding using [14C]-Pen G as the radioligand.; how it was run: as §1
T2 sequence (whole entry): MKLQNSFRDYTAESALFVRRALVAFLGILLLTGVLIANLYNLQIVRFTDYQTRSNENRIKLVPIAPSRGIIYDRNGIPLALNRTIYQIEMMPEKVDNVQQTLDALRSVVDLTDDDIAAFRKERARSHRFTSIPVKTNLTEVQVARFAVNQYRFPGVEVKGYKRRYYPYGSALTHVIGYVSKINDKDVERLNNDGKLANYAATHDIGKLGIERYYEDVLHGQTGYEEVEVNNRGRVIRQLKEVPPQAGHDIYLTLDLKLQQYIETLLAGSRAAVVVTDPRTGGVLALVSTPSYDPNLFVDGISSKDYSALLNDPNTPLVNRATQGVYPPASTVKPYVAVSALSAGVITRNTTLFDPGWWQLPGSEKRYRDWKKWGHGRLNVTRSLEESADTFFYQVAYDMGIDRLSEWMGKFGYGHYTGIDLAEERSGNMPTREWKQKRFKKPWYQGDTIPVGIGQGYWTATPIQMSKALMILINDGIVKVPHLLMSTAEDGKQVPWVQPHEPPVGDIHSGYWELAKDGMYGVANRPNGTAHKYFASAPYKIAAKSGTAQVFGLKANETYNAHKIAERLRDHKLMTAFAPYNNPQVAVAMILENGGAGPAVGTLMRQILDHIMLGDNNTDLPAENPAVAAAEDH

Concentration [2]: 2 µg/mL
MIC [3]: 16 µg/mL (≈ 19.1 µM)
Concentration [4]: 100 µg/mL
Structure (SMILES): CC(C)(O/N=C(\C(=O)N[C@@H]1C(=O)N2C(C(=O)[O-])=C(C[N+]3(C)CCN(c4c(F)cc5c(=O)c(C(=O)O)cn(CCF)c5c4F)CC3)CS[C@H]12)c1csc(N)n1)C(=O)O
ED50 [1]: 0.28 mg/kg

Source: ChEMBL document CHEMBL1125894, “Dual-action cephalosporins: cephalosporin 3'-quaternary ammonium quinolones” (1991)
